Results published in ChEMBL document CHEMBL1148506, “Structure-activity relationships of new 1H-imidazo[4,5-c]quinolin-4-amine derivatives as allosteric enhancers of the A3 adenosine receptor” (J Med Chem, 2006).

Tests used:
[1] = target: T1, Adenosine receptor A2b (Homo sapiens) (UniProt P29275); experiment: Antagonist activity at human adenosine A2B receptor assessed as inhibition of NECA-induced cAMP accumulation in CHO membrane at 10 uM; set-up: scale not given: the % may be the effect or the level left
T1 sequence (whole entry): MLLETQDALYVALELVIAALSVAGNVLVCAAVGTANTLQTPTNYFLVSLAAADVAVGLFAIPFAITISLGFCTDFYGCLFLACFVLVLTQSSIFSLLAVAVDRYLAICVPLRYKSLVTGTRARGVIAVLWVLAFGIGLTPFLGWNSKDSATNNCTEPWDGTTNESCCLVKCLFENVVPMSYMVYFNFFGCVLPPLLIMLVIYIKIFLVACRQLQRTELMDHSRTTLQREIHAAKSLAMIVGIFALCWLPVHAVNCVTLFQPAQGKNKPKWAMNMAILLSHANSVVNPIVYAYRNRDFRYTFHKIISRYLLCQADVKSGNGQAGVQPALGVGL

[2] = target: T2, Adenosine receptor A3 (Homo sapiens) (UniProt P0DMS8); experiment: Decrease in dissociation of [125I]I-AB-MECA from human adenosine A3 receptor in CHO membrane at 10 uM relative to control after 30 min; type: cell membranes; set-up: scale not given: the % may be the effect or the level left
T2 sequence (whole entry): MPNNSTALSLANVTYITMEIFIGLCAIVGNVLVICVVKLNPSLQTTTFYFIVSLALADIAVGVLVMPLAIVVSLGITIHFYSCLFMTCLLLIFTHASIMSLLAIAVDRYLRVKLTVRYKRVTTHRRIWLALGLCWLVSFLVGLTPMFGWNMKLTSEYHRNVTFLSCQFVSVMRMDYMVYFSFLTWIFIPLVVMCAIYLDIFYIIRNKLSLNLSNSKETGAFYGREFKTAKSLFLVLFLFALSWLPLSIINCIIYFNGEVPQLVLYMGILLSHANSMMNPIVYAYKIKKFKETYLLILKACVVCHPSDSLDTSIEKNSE
In short: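 Membranes (20 μg) preloaded with 0.5 nM [125I]I-AB-MECA, 60 min at 25°C, in 50 mM Tris-HCl pH 8.0 with 10 mM MgCl2 and 1 mM EDTA. Dissociation started with 3 μM Cl-IB-MECA, with or without 10 μM modulator. Binding read by rapid filtration at 30 min; reported as % decrease in dissociation versus control (100%).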

[3] = target: T2, Adenosine receptor A3 (Homo sapiens); experiment: Displacement of [125I]I-AB-MECA from human adenosine A3 receptor in CHO membrane at 10 uM; type: cell membranes
In short: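 Membranes from CHO cells stably expressing human A3AR (20 μg protein) incubated with 0.5 nM [125I]I-AB-MECA and 10 μM test ligand, 60 min at 25°C, in 50 mM Tris·HCl pH 8.0, 10 mM MgCl2, 1 mM EDTA. Nonspecific binding defined with 10 μM NECA; filtration, gamma counting. Mean of 2-4 experiments in duplicate.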

Adenosine receptor A2a [4] = target: T3, Adenosine receptor A2a (Homo sapiens, UniProt P29274); experiment: Displacement of [3H]CGS21680 from human adenosine A2A receptor in HEK293 cells at 10 uM
T3 sequence (P29274 whole entry): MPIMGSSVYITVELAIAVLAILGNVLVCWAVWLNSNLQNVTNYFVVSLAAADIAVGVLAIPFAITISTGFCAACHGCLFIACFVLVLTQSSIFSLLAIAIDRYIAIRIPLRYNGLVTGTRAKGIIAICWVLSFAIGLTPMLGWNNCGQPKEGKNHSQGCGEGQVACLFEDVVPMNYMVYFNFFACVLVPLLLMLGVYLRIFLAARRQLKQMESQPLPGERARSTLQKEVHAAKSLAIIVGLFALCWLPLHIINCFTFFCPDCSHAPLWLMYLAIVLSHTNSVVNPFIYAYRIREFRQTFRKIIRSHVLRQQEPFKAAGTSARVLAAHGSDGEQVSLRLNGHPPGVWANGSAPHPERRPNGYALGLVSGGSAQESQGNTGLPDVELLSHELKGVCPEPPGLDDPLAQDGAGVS

[5] = target: T2, Adenosine receptor A3 (Homo sapiens); experiment: Increase of efficacy at human adenosine A3 receptor in CHO cells at 10 uM relative to 2-Cl-IB-MECA
[6] = target: T4, Adenosine receptor A1 (Homo sapiens) (UniProt P30542); experiment: Displacement of [3H]R-PIA from human adenosine A1 receptor in CHO membrane at 10 uM; type: cell membranes
T4 sequence (whole entry): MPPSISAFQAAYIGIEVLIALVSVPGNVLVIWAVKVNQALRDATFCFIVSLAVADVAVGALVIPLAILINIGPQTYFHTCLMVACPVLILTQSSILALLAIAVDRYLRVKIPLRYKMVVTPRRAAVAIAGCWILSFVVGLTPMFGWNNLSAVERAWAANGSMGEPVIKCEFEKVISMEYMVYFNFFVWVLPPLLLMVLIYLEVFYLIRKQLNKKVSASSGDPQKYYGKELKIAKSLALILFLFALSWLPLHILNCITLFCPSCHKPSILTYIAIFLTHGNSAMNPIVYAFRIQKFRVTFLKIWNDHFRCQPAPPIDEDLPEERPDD

Adenosine receptor A2a [7] = target: T3, Adenosine receptor A2a; experiment: Displacement of [3H]CGS21680 from human adenosine A2A receptor in HEK293 cells
Adenosine receptor A1 = target: T5, Adenosine receptor A1 (Homo sapiens, UniProt P30542); experiment: Displacement of [3H]R-PIA from human adenosine A1 receptor in CHO membrane; type: cell membranes
T5 sequence (P30542 whole entry): T4 sequence (whole entry)
In short: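 Membranes (40 μg/tube) from CHO cells stably expressing human A1AR, incubated with 2 nM [3H]R-PIA at 25 °C for 60 min in 50 mM Tris·HCl pH 7.4, 10 mM MgCl2. Membranes stored with 3 U/mL adenosine deaminase. Nonspecific binding defined with 10 μM N6-cyclopentyladenosine. Reaction ended by GF/B filtration.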

| SMILES | Activity [1] [%] | Activity [2] [%] | Activity [3] [%] | Activity (Adenosine receptor A2a [4]) [%] | Activity [5] [%] | Activity [6] [%] | Ki (Adenosine receptor A2a [7]) [µM] | Ki (Adenosine receptor A1) [µM] |
| --- | --- | --- | --- | --- | --- | --- | --- | --- |
| c1ccc2c3nc(C4CCCC4)nc-3c(Nc3ccc4c[nH]nc4c3)[nH]c2c1 | 5 | 109 | 67 | 68 | 96 | 56 |  |  |
| c1ccc(Nc2nc3ccccc3c3[nH]c(C4CCCC4)nc23)cc1 | -6.8 | 174 | 90 |  | 138 |  |  |  |
| c1ccc(CNc2[nH]c3ccccc3c3nc(C4CCCC4)nc2-3)cc1 | -3.4 | 145 | 86 | 77 | 147 | 28 |  |  |
| Clc1ccc(Nc2nc3ccccc3c3[nH]c(C4CCCC4)nc23)cc1Cl | -6.7 | 144 | 67 | 0 | 141 | 15 | > 10 | > 10 |
| Clc1ccc(Nc2nc3ccccc3c3[nH]c(C4CCC4)nc23)cc1Cl | -5.5 |  | 52 | 0.4 | 126 | -5 |  |  |
| Clc1ccc(Nc2nc3ccccc3c3[nH]c(C4CCCCCC4)nc23)cc1Cl | -7.3 | 130 | 68 | -2 | 115 | -4 |  |  |
| Clc1ccc(Nc2[nH]c3ccccc3c3ncnc2-3)cc1Cl | 10.2 | 91 | 39 | -0.8 | 92 | 1.8 |  |  |
| Clc1ccc(Nc2nc3ccccc3c3[nH]c(C4CCCC4)nc23)cc1 | -10.2 | 159 | 82 | 17 | 136 | 22 | > 10 | > 10 |

More lines, main results first:

| Activity [1] [%] | Activity [2] [%] | Activity [3] [%] | Activity (Adenosine receptor A2a [4]) [%] | Activity [5] [%] | Activity [6] [%] | Ki (Adenosine receptor A2a [7]) [µM] | SMILES | Ki (Adenosine receptor A1) [µM] |
| --- | --- | --- | --- | --- | --- | --- | --- | --- |
| 7.3 | 166 | 92 | 16 | 132 |  | > 10 | COc1ccc(Nc2nc3ccccc3c3nc(C4CCCC4)[nH]c23)cc1 |  |
| 10.1 | 126 | 89 | 74 | 125 | 70 |  | c1ccc2c3nc(C4CCCC4)nc-3c(Nc3ccc4cc[nH]c4c3)[nH]c2c1 |  |
| -4.1 | 153 | 87 |  | 128 |  |  | Cc1ccc(Nc2nc3ccccc3c3[nH]c(C4CCCC4)nc23)cc1 |  |
| 9 | 98 | 78 | 70 | 95 | -4 |  | Clc1ccc(Nc2[nH]c3ccccc3c3nc(-c4ccco4)nc2-3)cc1Cl |  |
| 0.3 | 101 | 80 | 60 | 109 | 59 |  | COc1ccc(CNc2[nH]c3ccccc3c3nc(C4CCCC4)nc2-3)cc1 |  |
| -10.7 | 108 | 69 | 8 | 111 | 21 |  | c1ccc2c3nc(C4CCCC4)nc-3c(Nc3ccc4c(c3)CCC4)[nH]c2c1 |  |
| -4.1 | 129 | 56 | 49 | 118 | 51 |  | OCc1cccc(Nc2[nH]c3ccccc3c3nc(C4CCCC4)nc2-3)c1 |  |
| -5.6 | 173 | 45 | -1 | 145 | -2 |  | Clc1ccc(Nc2nc3ccccc3c3nc(C4CCCCC4)[nH]c23)cc1Cl |  |
| -11.6 | 154 | 84 | 91 | 137 | 52 |  | c1ccc(CCNc2[nH]c3ccccc3c3nc(C4CCCC4)nc2-3)cc1 |  |
| -9.3 | 116 | 84 | -1 | 102 | 43.9 |  | CCCCCc1nc2c(Nc3ccc(Cl)c(Cl)c3)[nH]c3ccccc3c-2n1 |  |
